Source: ChEMBL document CHEMBL1909598, “Synthesis of purine-scaffold fluorescent probes for heat shock protein 90 with use in flow cytometry and fluorescence microscopy” (Bioorg Med Chem Lett, 2011)
Active and inactive are the calls of the source. The rule behind the calls is not given here.

Assays:
[1] = target: T1, Heat shock protein HSP90 (Homo sapiens) (UniProt P07900+P08238); assay: Inhibition of Hsp90 in human MOLM13 cells assessed as Raf1 degradation at 1 uM after 24 hrs using horseradish peroxidase by Western blot analysis; format: cell-based; settings: MOLM-13
Procedure, shortened: (§1)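 MOLM-13 cells treated with derivatives at 1 μM for 24 h. Steady-state mFLT3 and Raf-1 levels read by Western blot, with β-actin as the loading control.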

[2] = target: T1, Heat shock protein HSP90 (Homo sapiens); assay: Inhibition of Hsp90 in human MOLM13 cells assessed as decrease in cell viability after 24 hrs using DAPI staining by flow cytometry analysis; format: cell-based; settings: MOLM-13
Procedure, shortened: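 MOLM-13 cells exposed to derivatives at 1 μM, 37°C, 24 h. Viability scored by DAPI exclusion.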

[3] = target: T1, Heat shock protein HSP90 (Homo sapiens); assay: Binding affinity to Hsp90 in human MOLM13 cells assessed as staining of live cells at 1 uM after 4 hrs using DAPI staining by flow cytometry analysis; format: cell-based; settings: MOLM-13
Procedure, shortened: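 MOLM-13 cells exposed to each fluorescent derivative at 1 μM, 37°C, 4 h. Binding to live cells (DAPI negative) read by flow cytometry as mean fluorescence intensity.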

[4] = target: Receptor-type tyrosine-protein kinase FLT3 (Homo sapiens) (UniProt P36888); assay: Inhibition of Hsp90 in human MOLM13 cells assessed as FLT3 mutant degradation at 1 uM after 24 hrs using horseradish peroxidase by Western blot analysis; format: cell-based; settings: MOLM-13; procedure, shortened: as §1
Chain of Receptor-type tyrosine-protein kinase FLT3 (Homo sapiens) (P36888 whole entry): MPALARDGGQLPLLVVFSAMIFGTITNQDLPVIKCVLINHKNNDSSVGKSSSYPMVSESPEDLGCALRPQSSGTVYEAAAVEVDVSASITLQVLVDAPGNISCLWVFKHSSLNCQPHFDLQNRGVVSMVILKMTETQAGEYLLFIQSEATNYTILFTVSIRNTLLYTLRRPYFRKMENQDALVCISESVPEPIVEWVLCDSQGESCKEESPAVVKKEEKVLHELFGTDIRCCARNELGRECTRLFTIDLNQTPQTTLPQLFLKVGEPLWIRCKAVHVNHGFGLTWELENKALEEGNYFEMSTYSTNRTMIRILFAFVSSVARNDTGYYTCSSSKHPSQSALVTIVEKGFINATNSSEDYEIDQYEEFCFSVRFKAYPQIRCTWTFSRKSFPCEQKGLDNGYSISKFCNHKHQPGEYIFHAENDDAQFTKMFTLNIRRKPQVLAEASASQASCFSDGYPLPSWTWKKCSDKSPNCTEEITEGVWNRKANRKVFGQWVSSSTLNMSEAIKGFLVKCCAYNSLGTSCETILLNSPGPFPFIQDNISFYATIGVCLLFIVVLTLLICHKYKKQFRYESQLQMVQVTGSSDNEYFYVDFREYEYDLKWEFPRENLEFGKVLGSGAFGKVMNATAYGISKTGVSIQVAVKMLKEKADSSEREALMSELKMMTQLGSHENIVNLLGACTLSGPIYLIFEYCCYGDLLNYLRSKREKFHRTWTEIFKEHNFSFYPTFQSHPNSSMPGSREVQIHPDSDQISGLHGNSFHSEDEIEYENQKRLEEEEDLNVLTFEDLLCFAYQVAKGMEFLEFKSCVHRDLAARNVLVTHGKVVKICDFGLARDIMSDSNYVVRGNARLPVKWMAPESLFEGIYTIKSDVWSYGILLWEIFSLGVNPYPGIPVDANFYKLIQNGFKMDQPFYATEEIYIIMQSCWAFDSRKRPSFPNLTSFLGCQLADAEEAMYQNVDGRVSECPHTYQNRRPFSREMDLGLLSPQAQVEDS

[5] = tested on: MV4-11; assay: Drug uptake in human MV4-11 cells assessed as intracellular localization at 1 uM after 24 hrs by DAPI staining based confocal fluorescence microscopy; format: ADME, cell-based; settings: mv4-11, 24 h
Procedure, shortened: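 MV4-11 cells given 1 μM probe at 37°C for 24 h, then fixed. Cells stained with Na⁺/K⁺-ATPase α1 antibody plus Alexa Fluor 568 secondary as the surface marker. DAPI used to mark non-viable cells. Imaged by confocal microscopy.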

[6] = tested on: MOLM-13; assay: Drug uptake in human MOLM13 cells assessed as CD45 staining of cells at 1 uM after 1 hr using 7-AAD staining by flow cytometry analysis; format: ADME, cell-based; settings: molm-13, 1 h
[7] = tested on: MV4-11; assay: Drug uptake in human MV4-11 cells assessed as CD45 staining of cells at 1 uM after 30 mins using 7-AAD staining by flow cytometry analysis; format: ADME, cell-based; settings: mv4-11, 0.5 h
[8] = Drug uptake in human lymphocytes assessed as CD45 staining of cells at 1 uM after 1 hr using 7-AAD staining by flow cytometry analysis; format: ADME, cell-based; settings: lymphocyte

| SMILES | inhibition [1] | inhibition [2] | Activity [3] | inhibition [4] | Drug uptake [5] | Drug uptake [6] | Drug uptake [7] | Drug uptake [8] |
| --- | --- | --- | --- | --- | --- | --- | --- | --- |
| CC(C)N(CCCn1c(Sc2cc3c(cc2I)OCO3)nc2c(N)ncnc21)C(=S)Nc1ccc(-c2c3ccc(=O)cc-3oc3cc(O)ccc23)c(C(=O)O)c1 | Active | Active | Active | Active | Active | Active | Active | Not Active |
| Nc1ncnc2c1nc(Sc1cc3c(cc1I)OCO3)n2CCCNCCCCCCNc1ccc([N+](=O)[O-])c2nonc12 | Active | Active | Active | Active | Active |  |  |  |
